For series [1], the system named is NCI-H69. As to the kind of experiment: Cytotoxicity measured using the drug resistant, P-glycoprotein (Pgp) expressing human small cell lung carcinoma cell line H69/LX4. Type of series: functional, cell-based. Put shortly:
(§1)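 H69/P (parental) or H69/LX4 (P-glycoprotein-overexpressing) human SCLC cells; compound added, then 5-6 days incubation; proliferation read with Alamar Blue.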

The subject of series [2] is COR-L23. Put plainly: Cytotoxicity measured with the drug resistant human non small cell lung carcinoma cell line COR-L23 (COR-L23/R) which over expresses multidrug resistance associated with protein(MRP). The format is functional, cell-based. A digest of the protocol:
(§2)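 COR-L23/P (parental) or COR-L23/R (MRP-overexpressing) human NSCLC cells; compound added, then 5-6 days incubation; proliferation read by sulforhodamine B staining.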

The subject of series [3] is COR-L23. Put plainly: Cytotoxicity measured using the COR-L23 parental (COR-L23/P) human non small cell lung carcinoma cell line. Type of series: functional, cell-based. Put shortly: as §2
The subject of series [4] is NCI-H69. Put plainly: Rf is the resistance factor and is the ratio of the IC50 on the resistant cell line over the IC50 on the parental H69/P cell line. The format is functional, Homo sapiens. Put shortly: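 Resistance factor computed as IC50 in H69/LX4 (Pgp-overexpressing) divided by IC50 in H69/P. Both IC50s come from a 5-6 day Alamar Blue proliferation assay.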

In series [5] the test system is NCI-H69. Put plainly: Cytotoxicity measured using the H69 parental (H69/P) human small cell lung carcinoma cell line. Type of series: functional, cell-based. Put shortly: as §1
Series [6] in a line: Rf is the resistance factor and is the ratio of the IC50 on the resistant cell line over the IC50 on the parental COR-L23/P cell line. As to conditions: human. Put shortly:
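Resistance factor computed as IC50 in COR-L23/R (MRP-overexpressing) divided by IC50 in COR-L23/P. Both IC50s come from a 5-6 day sulforhodamine B proliferation assay.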

A word on the IC50: it is the concentration at which inhibition is half-maximal.

Take `CC[C@@]1(O)C(=O)OCc2c1cc1n(c2=O)Cc2cc3c(CN(C)C)c(O)ccc3nc2-1` [TOPOTECAN]: the results for the IC50 in the series on NCI-H69 [1], in the series on COR-L23 [2] and in the series with COR-L23 [3] were 62.9 nM, 20 nM and 13.2 nM, respectively. Besides, in the series with NCI-H69 [4], the Rf is reported as 3.9.
On to `CN(C)CCNC(=O)c1cccc2nc3ccc4cc(O)ccc4c3nc12`, for which the IC50 in the series with NCI-H69 [5] was determined as 109 nM; in the series with NCI-H69 [1] it was 193 nM; in the series on COR-L23 [2], 96 nM; in the series on COR-L23 [3] it was 67 nM. The Rf in series [6] worked out at 1.4; in the series on NCI-H69 [4] it was 1.8.
For the molecule `COc1cccc2c1ccc1nc3cccc(C(=O)NCCN(C)C)c3nc12`, the Rf (in series [6]; in the series on NCI-H69 [4]) was 1.4 in each case. For the same molecule, the IC50 in the series on NCI-H69 [1] is 49 nM; in the series with COR-L23 [2] it was 20 nM; in the series on COR-L23 [3] it was 14 nM.
For the molecule `COc1ccc2c(ccc3nc4cccc(C(=O)NCCN(C)C)c4nc32)c1`, the IC50 amounted to 141 nM with NCI-H69 [5], 185 nM in the series on NCI-H69 [1], 79 nM in the series on COR-L23 [2] and 68 nM in the series on COR-L23 [3]. For the same molecule, the Rf in series [6] was 1.2; with NCI-H69 [4] it was 1.3.
In the case of `CN(C)CCNC(=O)c1cccc2nc3ccc4c(O)cccc4c3nc12`, the IC50 in the series on NCI-H69 [5] is 35 nM; in the series on NCI-H69 [1], 48 nM; in the series on COR-L23 [2], 17 nM; with COR-L23 [3], 15 nM. The Rf was 1.1 in series [6] and 1.4 in the series on NCI-H69 [4].
For the molecule `COc1cccc2c1ccc1nc3ccc(N)c(C(=O)NCCN(C)C)c3nc12`, the IC50 with NCI-H69 [5] was 34 nM; in the series with NCI-H69 [1], 29 nM. Also, in the series with NCI-H69 [4], the Rf is 0.85.
For `CCNC(=O)Oc1cccc2c1ccc1nc3cccc(C(=O)NCCN(C)C)c3nc12` the same measures were 64 nM, 103 nM and 1.6.
The matching figures for `CN(C)CCNC(=O)c1cccc2nc3ccc4c(NCC#N)cccc4c3nc12`: 103 nM, 155 nM and 1.5.
Consider `CN(C)CCNC(=O)c1cccc2nc3ccc4ccccc4c3nc12`, for which the Rf in series [6] is on record as 1.4; in the series with NCI-H69 [4] it was 1.9. The figures for the half-maximal inhibitory concentration (IC50) in the series on NCI-H69 [1], in the series with COR-L23 [2] and with COR-L23 [3] were 130 nM, 140 nM and 102 nM, respectively.
On to `Cc1cccc2c1ccc1nc3cccc(C(=O)NCCN(C)C)c3nc12`, for which the IC50 in the series on NCI-H69 [5] came to 117 nM; with NCI-H69 [1], 98 nM. Moreover, the Rf in the series with NCI-H69 [4] is listed as 0.8.
Take `CN(C)CCCOc1cccc2c1ccc1nc3cccc(C(=O)NCCN(C)C)c3nc12`: the 50% inhibitory concentration (IC50) in the series with NCI-H69 [5] was found to be 116 nM; in the series on NCI-H69 [1], 91 nM. The Rf in the series on NCI-H69 [4] was found to be 0.8.
For `COc1cccc2c1ccc1nc3c(C)ccc(C(=O)NCCN(C)C)c3nc12` the same measures were 87 nM, 168 nM and 1.9.
In the case of `COc1cccc2c1ccc1nc3cccc(C(=O)NCCN4CCCCC4)c3nc12`, the IC50 was found to be 156 nM with NCI-H69 [5] and 330 nM in the series on NCI-H69 [1]. In addition, the Rf in the series with NCI-H69 [4] came out at 2.1.
For `CN(C)CCNC(=O)c1cccc2nc3ccc4c(OCc5ccccc5)cccc4c3nc12` the same measures were 556 nM, 882 nM and 1.6.
Consider `CN(C)CCNC(=O)c1cccc2nc3ccc4ccc(O)cc4c3nc12`, for which the IC50 in the series with NCI-H69 [5] was found to be 86 nM; with NCI-H69 [1], 282 nM. Also, in the series on NCI-H69 [4], the Rf came out at 3.3.
For `CN(C)CCNC(=O)c1cccc2nc3ccc4c(N(C)C)cccc4c3nc12` the same measures were 778 nM, 925 nM and 1.2.
The matching figures for `COC(=O)C(CN(C)C)NC(=O)c1cccc2nc3ccc4c(OC)cccc4c3nc12` (stereo unspecified): 468 nM, more than 5000 nM and more than 10.
The matching figures for `COc1cccc2c1ccc1nc3cccc(C(=O)N[C@@H]4CCN(C)C4)c3nc12`: 79 nM, 128 nM and 1.6.
As to `COc1cccc2c1ccc1nc3cccc(C(=O)NC(CO)CN(C)C)c3nc12` (stereo unspecified), the IC50 with NCI-H69 [5] stood at 23 nM; with NCI-H69 [1], 28 nM. For the same molecule, the Rf in the series with NCI-H69 [4] amounted to 1.2.
`CN(C)CCNC(=O)c1cccc2nc3ccc4c([N+](=O)[O-])cccc4c3nc12`: the IC50 is 96 nM in the series on NCI-H69 [5], 120 nM in the series on NCI-H69 [1], 24 nM in the series with COR-L23 [2] and 20 nM with COR-L23 [3]. In addition, the Rf in series [6] came out at 1.2; with NCI-H69 [4], 1.3.
As to `COc1cccc2c1C(=O)c1c(O)c3c(c(O)c1C2=O)C[C@@](O)(C(=O)CO)C[C@@H]3O[C@H]1C[C@H](N)[C@H](O)[C@H](C)O1` [DOXORUBICIN], the IC50 in the series with NCI-H69 [1] worked out at 3870 nM; with COR-L23 [2], 319 nM; in the series on COR-L23 [3], 20.1 nM. Further, in the series with NCI-H69 [4], the Rf is 142.
With `CCOC(=O)COc1cccc2c1ccc1nc3cccc(C(=O)NCCN(C)C)c3nc12`, the figures for the IC50 in the series with NCI-H69 [5] and with NCI-H69 [1] were 587 nM and 506 nM, respectively. In addition, in the series on NCI-H69 [4], the Rf turned out to be 0.9.
The matching figures for `CN(C)CCNC(=O)c1cccc2nc3ccc4c(N(S(C)(=O)=O)S(C)(=O)=O)cccc4c3nc12`: 2140 nM, more than 5000 nM and more than 2.3.
For `CNCCNC(=O)c1cccc2nc3ccc4c(OC)cccc4c3nc12` the same measures were 99 nM, 234 nM and 2.4.
The matching figures for `CN(C)CCNC(=O)c1cccc2nc3ccc4c(OCC(N)=O)cccc4c3nc12`: 89 nM, 328 nM and 3.7.
With `CN(C)CCNC(=O)c1cccc2nc3ccc4ccc([N+](=O)[O-])cc4c3nc12`, the IC50 with NCI-H69 [5] turned out to be 94 nM; in the series with NCI-H69 [1], 102 nM. In addition, the Rf in the series on NCI-H69 [4] is listed as 1.1.
